# Test system: Fibroblast
# Assay: Multiplex assay against human fibroblast
# Format: toxicity, cell-based
# How it was run: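 Four dyes were applied at seeding to live cells: Hoechst33342, BioTracker Green Microtubule Cytoskeleton Dye, MitoTracker Red and Annexin V Alexa Fluor 680. Imaging after compound addition used a CQ1 microscope at 37°C and 5% CO2. CellPathfinder machine-learning gating then sorted cells into Hoechst high-intensity objects or normal cells, normal cells into healthy, pyknosed or fragmented nuclei, and pyknosed cells into mitotic or apoptotic, with tubulin, mitochondrial-mass and membrane-permeability phenotypes given as per cents of healthy-nucleus cells.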
# [1] = 12 h, 1 µM, compound concentration 1 uM, replicate 1
# [2] = 12 h, 1 µM, compound concentration 1 uM, replicate 2
# [3] = 12 h, 10 µM, compound concentration 10 uM, replicate 1
# [4] = 12 h, 10 µM, compound concentration 10 uM, replicate 2
# [5] = 24 h, 1 µM, compound concentration 1 uM, replicate 1
# [6] = 24 h, 1 µM, compound concentration 1 uM, replicate 2
# [7] = 24 h, 10 µM, compound concentration 10 uM, replicate 1
# [8] = 24 h, 10 µM, compound concentration 10 uM, replicate 2
# [9] = 48 h, 1 µM, compound concentration 1 uM, replicate 1
# [10] = 48 h, 1 µM, compound concentration 1 uM, replicate 2
# [11] = 48 h, 10 µM, compound concentration 10 uM, replicate 1
# [12] = 48 h, 10 µM, compound concentration 10 uM, replicate 2
compound,measurement,setting,value
CCc1nn(CCCN2CCN(c3cccc(Cl)c3)CC2)c(=O)n1CCOc1ccccc1.Cl [NEFAZODONE HYDROCHLORIDE],Population Apoptotic (%),[1],60%
same,Population Fragmented Nuclei (%),[1],16%
same,Population Healthy Nuclei (%),[1],47%
same,Population Hoechst High Intensity Objects (%),[1],13%
same,Population Membrane Permeable-Phenotype (%),[1],31%
same,Population Mitochondria Different-Phenotype (%),[1],10%
same,Population Mitotic Cells (%),[1],40%
same,Population Normal (%),[1],86%
same,Population Pyknosed Nuclei (%),[1],35%
same,Population Tubulin-Different-Phenotype (%),[1],75%
same,Total Cell Count,[1],176
same,Population Apoptotic (%),[2],0%
same,Population Fragmented Nuclei (%),[2],8%
same,Population Healthy Nuclei (%),[2],89%
same,Population Hoechst High Intensity Objects (%),[2],6%
same,Population Membrane Permeable-Phenotype (%),[2],3%
same,Population Mitochondria Different-Phenotype (%),[2],9%
same,Population Mitotic Cells (%),[2],100%
same,Population Normal (%),[2],93%
same,Population Pyknosed Nuclei (%),[2],1%
same,Population Tubulin-Different-Phenotype (%),[2],29%
same,Total Cell Count,[2],68
same,Population Apoptotic (%),[3],81%
same,Population Fragmented Nuclei (%),[3],24%
same,Population Healthy Nuclei (%),[3],45%
same,Population Hoechst High Intensity Objects (%),[3],10%
same,Population Membrane Permeable-Phenotype (%),[3],1%
same,Population Mitochondria Different-Phenotype (%),[3],84%
same,Population Mitotic Cells (%),[3],18%
same,Population Normal (%),[3],89%
same,Population Pyknosed Nuclei (%),[3],30%
same,Population Tubulin-Different-Phenotype (%),[3],96%
same,Total Cell Count,[3],157
same,Population Apoptotic (%),[4],69%
same,Population Fragmented Nuclei (%),[4],9%
same,Population Healthy Nuclei (%),[4],69%
same,Population Hoechst High Intensity Objects (%),[4],3%
same,Population Membrane Permeable-Phenotype (%),[4],60%
same,Population Mitochondria Different-Phenotype (%),[4],97%
same,Population Mitotic Cells (%),[4],30%
same,Population Normal (%),[4],96%
same,Population Pyknosed Nuclei (%),[4],20%
same,Population Tubulin-Different-Phenotype (%),[4],97%
same,Total Cell Count,[4],61
same,Population Apoptotic (%),[5],52%
same,Population Fragmented Nuclei (%),[5],20%
same,Population Healthy Nuclei (%),[5],57%
same,Population Hoechst High Intensity Objects (%),[5],14%
same,Population Membrane Permeable-Phenotype (%),[5],16%
same,Population Mitochondria Different-Phenotype (%),[5],17%
same,Population Mitotic Cells (%),[5],47%
same,Population Normal (%),[5],85%
same,Population Pyknosed Nuclei (%),[5],22%
same,Population Tubulin-Different-Phenotype (%),[5],68%
same,Total Cell Count,[5],175
same,Population Apoptotic (%),[6],50%
same,Population Fragmented Nuclei (%),[6],8%
same,Population Healthy Nuclei (%),[6],85%
same,Population Hoechst High Intensity Objects (%),[6],2%
same,Population Membrane Permeable-Phenotype (%),[6],1%
same,Population Mitochondria Different-Phenotype (%),[6],15%
same,Population Mitotic Cells (%),[6],50%
same,Population Normal (%),[6],97%
same,Population Pyknosed Nuclei (%),[6],5%
same,Population Tubulin-Different-Phenotype (%),[6],33%
same,Total Cell Count,[6],71
same,Population Apoptotic (%),[7],80%
same,Population Fragmented Nuclei (%),[7],23%
same,Population Healthy Nuclei (%),[7],58%
same,Population Hoechst High Intensity Objects (%),[7],22%
same,Population Membrane Permeable-Phenotype (%),[7],3%
same,Population Mitochondria Different-Phenotype (%),[7],86%
same,Population Mitotic Cells (%),[7],20%
same,Population Normal (%),[7],77%
same,Population Pyknosed Nuclei (%),[7],18%
same,Population Tubulin-Different-Phenotype (%),[7],100%
same,Total Cell Count,[7],177
same,Population Fragmented Nuclei (%),[8],22%
same,Population Healthy Nuclei (%),[8],56%
same,Population Hoechst High Intensity Objects (%),[8],1%
same,Population Membrane Permeable-Phenotype (%),[8],80%
same,Population Mitochondria Different-Phenotype (%),[8],100%
same,Population Normal (%),[8],98%
same,Population Pyknosed Nuclei (%),[8],20%
same,Total Cell Count,[8],72
same,Population Apoptotic (%),[9],43%
same,Population Fragmented Nuclei (%),[9],30%
same,Population Healthy Nuclei (%),[9],58%
same,Population Hoechst High Intensity Objects (%),[9],19%
same,Population Membrane Permeable-Phenotype (%),[9],19%
same,Population Mitochondria Different-Phenotype (%),[9],5%
same,Population Mitotic Cells (%),[9],56%
same,Population Normal (%),[9],80%
same,Population Pyknosed Nuclei (%),[9],11%
same,Population Tubulin-Different-Phenotype (%),[9],51%
same,Total Cell Count,[9],178
same,Population Apoptotic (%),[10],50%
same,Population Healthy Nuclei (%),[10],67%
same,Population Hoechst High Intensity Objects (%),[10],13%
same,Population Membrane Permeable-Phenotype (%),[10],6%
same,Population Mitochondria Different-Phenotype (%),[10],14%
same,Population Mitotic Cells (%),[10],50%
same,Population Normal (%),[10],86%
same,Population Pyknosed Nuclei (%),[10],1%
same,Population Tubulin-Different-Phenotype (%),[10],71%
same,Total Cell Count,[10],127
same,Population Apoptotic (%),[11],85%
same,Population Fragmented Nuclei (%),[11],40%
same,Population Healthy Nuclei (%),[11],55%
same,Population Hoechst High Intensity Objects (%),[11],34%
same,Population Membrane Permeable-Phenotype (%),[11],1%
same,Population Mitochondria Different-Phenotype (%),[11],62%
same,Population Mitotic Cells (%),[11],14%
same,Population Normal (%),[11],65%
same,Population Pyknosed Nuclei (%),[11],4%
same,Population Tubulin-Different-Phenotype (%),[11],96%
same,Total Cell Count,[11],257
same,Population Apoptotic (%),[12],50%
same,Population Fragmented Nuclei (%),[12],43%
same,Population Healthy Nuclei (%),[12],54%
same,Population Hoechst High Intensity Objects (%),[12],25%
same,Population Membrane Permeable-Phenotype (%),[12],2%
same,Population Mitochondria Different-Phenotype (%),[12],59%
same,Population Mitotic Cells (%),[12],50%
same,Population Normal (%),[12],75%
same,Population Pyknosed Nuclei (%),[12],2%
same,Population Tubulin-Different-Phenotype (%),[12],95%
same,Total Cell Count,[12],232
